Screening results deposited in PubChem by Johns Hopkins Ion Channel Center.
In the library only some 2.3% were active in any assay of this set; here they are far more common.
TRPC6 inh: mouse TRPC6 channel inhibitors, primary screen, cell-based, HEK293, membrane potential dye | ACh-evoked depolarization; active compounds read low | Short transient receptor potential channel 6 (Mus musculus), Q61143 | B-score at 10 µM | AID 2553, 2010 | 310,000 tested, 1.1% active;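 active means B-score under library mean minus 3 SD, initial fluorescence not abnormally high, positive integrated signal ratio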;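 further: B-score derived from integrated fluorescence ratio over the kinetic read; more negative B-score means stronger inhibition of depolarization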
Target sequence (Q61143 whole entry, looked up): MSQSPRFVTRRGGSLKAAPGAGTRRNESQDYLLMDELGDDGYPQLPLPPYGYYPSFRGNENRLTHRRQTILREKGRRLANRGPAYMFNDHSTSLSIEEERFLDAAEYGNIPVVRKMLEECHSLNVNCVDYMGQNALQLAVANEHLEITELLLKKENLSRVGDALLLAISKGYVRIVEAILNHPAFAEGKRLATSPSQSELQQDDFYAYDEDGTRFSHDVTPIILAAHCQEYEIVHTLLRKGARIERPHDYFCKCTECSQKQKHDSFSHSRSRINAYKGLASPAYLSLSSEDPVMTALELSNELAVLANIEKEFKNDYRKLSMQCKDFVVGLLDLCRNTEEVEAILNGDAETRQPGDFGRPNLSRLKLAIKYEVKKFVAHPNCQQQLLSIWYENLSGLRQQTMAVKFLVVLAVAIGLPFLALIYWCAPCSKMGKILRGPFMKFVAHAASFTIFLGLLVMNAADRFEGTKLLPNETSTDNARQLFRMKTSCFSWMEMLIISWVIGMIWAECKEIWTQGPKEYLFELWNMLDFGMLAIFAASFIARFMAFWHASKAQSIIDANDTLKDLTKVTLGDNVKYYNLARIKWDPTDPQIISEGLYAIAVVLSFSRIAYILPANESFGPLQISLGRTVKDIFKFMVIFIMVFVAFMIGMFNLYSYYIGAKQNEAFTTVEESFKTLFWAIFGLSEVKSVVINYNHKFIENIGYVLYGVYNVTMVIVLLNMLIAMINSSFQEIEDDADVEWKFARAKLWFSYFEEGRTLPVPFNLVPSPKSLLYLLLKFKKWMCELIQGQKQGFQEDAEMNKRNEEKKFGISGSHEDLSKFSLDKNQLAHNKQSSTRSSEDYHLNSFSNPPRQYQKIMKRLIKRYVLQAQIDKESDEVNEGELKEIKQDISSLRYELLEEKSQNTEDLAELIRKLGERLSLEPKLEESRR
TRPC6 act: mouse TRPC6 channel activators, primary screen, cell-based, HEK293, membrane potential dye. Short transient receptor potential channel 6 (Mus musculus), Q61143. HEK293-TRPC6 membrane potential dye fluorescence; active compounds read high. B-score at 10 µM. 310,000 tested, 0.13% active;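 active means B-score of the integrated fluorescence ratio above library mean plus 3 SD, and starting fluorescence ratio within library mean plus 5 SD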;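 further: higher score means more depolarization so channel activation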
TRPC4 act: activators of mouse TRPC4 channel, primary screen, Fluo4 calcium, HEK293 TRPC4beta/mu-opioid cells. Short transient receptor potential channel 4 (Mus musculus), Q9QUQ5. Fluo4 calcium fluorescence; active compounds read high. B-score at 10 µM. 310,000 tested, 0.49% active;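 active means B-score above 5 SD of library B-scores, and initial fluorescence ratio not above library mean plus 5 SD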;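 further: positive B-score marks a calcium rise read as TRPC4 activation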
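Assay system: HEK293 cells stably co-expressing mouse TRPC4beta and mu-opioid receptor / Timing: Fluo4 dye loading 45 min at room temperature, 110 s recording / Signal: Fluo4 calcium-sensitive dye fluorescence, kinetic, 1 Hz baseline / Read-out: integrated baseline-normalised fluorescence ratio, converted to per-well B score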
TRPC4 potent: positive allosteric modulators of TRPC4, primary screen, cell-based, mouse TRPC4beta, HEK293 mu-opioid, Fluo-4 calcium | Short transient receptor potential channel 4 (Mus musculus), Q9QUQ5 | DAMGO EC20, Fluo-4 Ca2+ flux; active compounds read high | B-score at 10 µM | 310,000 tested, 0.42% active | AID 2227, 2009;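 active means B-score of calcium response area above 5 SD of library B-scores, with initial fluorescence ratio within 5 SD of library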;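 further: B-score of integrated fluorescence ratio over time as area under calcium response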
TRPC4 block: inhibitors of mouse TRPC4 channel, primary screen, Fluo4 calcium, HEK293 TRPC4beta/mu-opioid cells | 300,000 tested, 0.39% active | B-score at 10 µM | DAMGO-evoked Fluo4 calcium flux; active compounds read low;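 active means B-score over 3 SD under the library average, no early fluorescence shift, positive overall ratio signal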
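material = TRPC4beta/mu-opioid receptor HEK293 cell line | probe or stimulus = sequential submaximal and maximal DAMGO stimulation | compound dosing = one concentration per compound | measured by = Fluo4 Ca2+ flux fluorescence | evaluation = integrated fluorescence ratio relative to baseline, converted to per-well B score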
TRPC4 spec 2: second selectivity test of TRPC6 inhibitors: effect on mouse TRPC4. inhibition, % at 10 µM. HEK293 TRPC4/MOR, membrane potential dye fluorescence; channel activated by saturating DAMGO dose. AID 2776. shares compounds with TRPC6 inh. 920 tested, 42% active;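 active means compounds whose fluorescence signal differed from control wells by over 3 SD, either direction, in both duplicate plates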
TRPC4 spec: mouse TRPC4 modulation by TRPC6 hits, confirmation, selectivity assay for TRPC6 inhibitor project, cell-based, HEK293 TRPC4/mu-opioid, membrane potential dye; shares compounds with TRPC6 inh; membrane potential fluorescence; activity change, negative = inhibition, % at 10 µM; 920 tested, 61% active; AID 2777, 2010;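 active means rise or fall in signal beyond 3 SD of buffer-only wells in both replicate plates, either sign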;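 further: integrated kinetic ratio of fluorescence range over baseline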
HEK293 MPD ctr 2-1: nonspecific membrane potential effects, parental HEK293, confirmation, counter-screen for TRPC6 inhibitor project, cell-based, second counter screen | shares compounds with TRPC6 inh | parental HEK293 membrane potential dye fluorescence; maximal acetylcholine challenge after compound addition | signal change vs control, % at 10 µM | 920 tested, 31% active;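 active means membrane potential signal moving either way by over 3 SD of the maximum-effect control, in both duplicate plates, meaning non-specific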
HEK293 MPD ctr-1: membrane potential modulation in parental HEK293, confirmation, counter-screen for TRPC6 inhibitor project, cell-based; shares compounds with TRPC6 inh; parental HEK293 membrane potential dye fluorescence; membrane potential signal change, % at 10 µM; 920 tested, 60% active; AID 2780, 2010;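 active means membrane potential signal shifting up or down by more than 3 SD of buffer-only wells, on both duplicate plates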
HEK293 MPD ctr-2: parental HEK293 membrane potential modulation, confirmation, counter-screen for TRPC6 modulator project, cell-based; membrane potential signal change, % at 10 µM; membrane potential dye fluorescence; shares compounds with TRPC6 inh; 2,400 tested, 51% active;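 active means membrane potential signal moves up or down beyond 5 SD from buffer-only wells, on both duplicate plates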
HEK293 MPD ctr 2-2: second check of TRPC6 modulator effects in parental HEK293 cells | shares compounds with TRPC6 inh | membrane potential dye fluorescence; after compound, maximal acetylcholine stimulation | inhibition, % at 10 µM | 2,400 tested, 14% active;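 active means membrane potential signal drops by more than 5 SD from the mean control signal, in both duplicate plates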;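 further: plate controls were acetylcholine ECmax control wells for no effect and buffer only wells for full effect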
TRPC4/MOR mod: TRPC4 modulation by TRPC6 hit compounds, confirmation, selectivity assay for TRPC6 modulator project, cell-based, HEK293 TRPC4/mu-opioid, membrane potential dye, mouse; 2,400 tested, 69% active; shares compounds with TRPC6 inh; percent change from control (negative = decrease, positive = increase), % at 10 µM; AID 488927, 2010; membrane potential fluorescence;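 active means membrane potential signal moved up or down beyond 5 SD of buffer control wells, in both duplicate plates, actives on both sides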;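 further: plate controls were assay buffer wells for no effect and DAMGO maximal-effect wells for full effect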
TRPC4/MOR inh 2: mouse TRPC4 off-target activity of TRPC6 modulators, second screen; shares compounds with TRPC6 inh; HEK293 TRPC4/mu-opioid, membrane potential dye fluorescence; stimulated with maximal-effect DAMGO; inhibition, % at 10 µM; 2,400 tested, 55% active;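 active means drop in membrane potential signal beyond 5 SD of the control wells in both duplicate plates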;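 further: TRPC4 counter screen for TRPC6 hits run under conditions tuned for TRPC6 not TRPC4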
TRPC6 inh conf: mouse TRPC6 channel inhibitors, confirmation, HEK293 cells, membrane potential dye, duplicate; shares compounds with TRPC6 inh; ACh-evoked depolarization; inhibition, % at 10 µM; 3,300 tested, 43% active;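 active means fluorescence ratio falls more than 5 SD below the full-stimulation control mean, in both duplicate runs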;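 further: integrated fluorescence ratio of peak minus minimum over baseline after agonist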
TRPC6 act conf: mouse TRPC6 channel activators, confirmation, HEK293 cells, membrane potential dye, duplicate. shares compounds with TRPC6 inh. HEK293-TRPC6 membrane potential dye fluorescence, FDSS. AID 488961, 2010. 2,800 tested, 11% active. activation, % at 10 µM;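 active means ratio signal rise beyond 5 SD above unstimulated control wells' mean, seen in both duplicate runs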;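 further: plate controls were buffer EC0 wells for no effect and acetylcholine ECmax response for full effect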
* marks the source's active call; other numbers are inactive results; i = inactive; . = no result given.

SMILES | TRPC6 inh | TRPC6 act | TRPC4 act | TRPC4 potent | TRPC4 block | HEK293 MPD ctr-2 | HEK293 MPD ctr 2-2 | TRPC4/MOR mod | TRPC4/MOR inh 2 | TRPC6 inh conf | TRPC6 act conf | others
Cn1c(=O)[nH]c(=O)c2c1nc(N1CCCCCC1)n2CCN1CCCCCC1 | -6.6* | i | i | i | i | . | . | . | . | i | i | TRPC4 spec 2=54%*;TRPC4 spec=-11%*;HEK293 MPD ctr 2-1=i;HEK293 MPD ctr-1=-218%*
CCn1c(/C=C/Nc2ccccc2)[n+](CC)c2ccc(Cl)cc21 | -5.2* | i | i | i | i | -186%* | i | -34%* | 56%* | 50%* | i
Cc1cc(NC(=O)CSc2nc(-c3ccccc3)c(C#N)c(=O)[nH]2)no1 | i | i | i | i | i | . | . | . | . | . | .
CCN1CCN(CCn2c(=S)[nH]c3ccccc3c2=O)CC1 | -6.3* | i | i | i | i | i | i | i | i | 41%* | i
NS(=O)(=O)c1ccc(NC(=O)CN2CCCN(S(=O)(=O)c3ccc(F)cc3)CC2)cc1 | i | i | i | i | i | . | . | . | . | . | .
COc1ccc(NC(=O)C2CC(=O)N(CCc3ccc(Cl)cc3)C2)cc1 (stereo not drawn) | i | i | i | i | i | . | . | . | . | . | .
COC(=O)CCN1CCN(S(=O)(=O)c2ccccc2Br)CC1 | i | i | i | i | i | . | . | . | . | . | .
Cc1ccccc1OCC(=O)NCCC1=CCCCC1 | -5.7* | i | i | i | i | i | i | 14%* | i | i | i
CNCc1c(OCc2ccccc2)ccc2ccccc12 | -7* | i | i | i | -6* | . | . | . | . | i | . | TRPC4 spec 2=44%*;TRPC4 spec=29%*;HEK293 MPD ctr 2-1=i;HEK293 MPD ctr-1=12%*
CCOc1ccc(NC(=O)CCC(=O)Nc2cc(OC)c(NC(=O)c3ccco3)cc2OC)cc1 | i | i | i | i | i | . | . | . | . | . | .
CCOC(=O)C1=NN(C(=O)c2ccc(C)cc2)C(O)(c2ccc(Cl)cc2)C1 (stereo not drawn) | -8* | 18* | 90* | i | i | 281%* | i | 70%* | i | i | 180%*
C[n+]1ccccc1/C=C/c1ccc([N+](=O)[O-])cc1 | -7.3* | i | i | i | i | -250%* | 110%* | -40%* | 52%* | 64%* | i
COc1ccccc1/C=C/C(=O)Nc1ccc(S(=O)(=O)Nc2cc(C)on2)cc1 | i | i | i | i | i | . | . | . | . | . | .
COc1ccc2cc(C(=O)/C=C/c3cc(OC)c(O)c(OC)c3)ccc2c1 | i | i | i | i | i | . | . | . | . | . | .
C/C(=N\Nc1nc2ccccc2[nH]1)c1ccc2c(c1)OCCO2 | -7.2* | i | i | i | i | . | . | . | . | 67%* | i | TRPC4 spec 2=41%*;TRPC4 spec=-24%*;HEK293 MPD ctr 2-1=i;HEK293 MPD ctr-1=-263%*
Cc1cccc2c1Sc1ccccc1CC2=O | i | i | i | i | i | . | . | . | . | . | .
COc1ccc(/C=C/C(=O)O)cc1S(=O)(=O)Nc1ccc2c(c1)OCO2 | i | i | i | i | i | . | . | . | . | . | .
CN(C)c1nc(N)c(C(=O)N=C(N)N)nc1Cl | -7.3* | i | i | i | i | . | . | . | . | i | i | TRPC4 spec 2=i;TRPC4 spec=-24%*;HEK293 MPD ctr 2-1=i;HEK293 MPD ctr-1=-364%*
NC(=O)NC(=O)C(Nc1ccc2c(c1)CCC2)c1ccccc1 (stereo not drawn) | -7.2* | i | i | i | i | . | . | . | . | i | i | TRPC4 spec 2=i;TRPC4 spec=i;HEK293 MPD ctr 2-1=i;HEK293 MPD ctr-1=i
COc1ccc(-c2nc(C#N)c(NCCCN(C)C)o2)cc1OC | -6.4* | i | i | i | i | i | i | i | i | i | i
CCc1cccc(C)c1NC(=O)C1CC=CCC1C(=O)O (stereo not drawn) | i | i | i | i | i | . | . | . | . | . | .
COc1ccccc1/C=C/C(=O)NCC(=O)N/N=C/c1ccc(C)o1 | i | i | i | i | i | . | . | . | . | . | .
O=C(NCCO)C(=O)c1c(-c2ccc(Cl)cc2)cc2ccccn12 | i | i | i | i | i | . | . | . | . | . | .
O=C(NC1CCCCC1)c1ccc(-c2cccc([N+](=O)[O-])c2)o1 | i | i | i | i | i | . | . | . | . | . | .
COc1ccc(NC(=O)CSc2cc(C(=O)c3nccn3C)c3ccccc3n2)cc1 | i | i | i | i | i | . | . | . | . | . | .
